Measurements: ChEMBL document CHEMBL1145787, “Synthesis and structure-activity relationship of N-substituted 4-arylsulfonylpiperidine-4-hydroxamic acids as novel, orally active matrix metalloproteinase inhibitors for the treatment of osteoarthritis” (J Med Chem, 2003)

Experiments:
[1] = Area under concentration-time curve of compound was determined in monkey at 5 mg/kg intravenously admn.; format: ADME, organism-based; set-up: dose 5 mg/kg, route intravenous; conditions: simiiformes, in vivo, iv, read-out: AUC 0
Summary of the method: (§1)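 Single-dose PK in Sprague–Dawley rats, New Zealand rabbits, Beagle dogs and cynomolgus monkeys. Dosing was 25 mg/kg oral or 5 mg/kg iv. Plasma concentration–time profiles gave the apparent elimination half-life (T1/2) and the area under the concentration–time curve (AUC). Parameters are reported as means.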

[2] = Oral bioavailability of compound was determined in rabbit at 25 mg/kg orally; format: ADME, organism-based, Oryctolagus cuniculus; conditions: in vivo, read-out: Bioavailabiility
[3] = Time of peak concentration of compound was determined in dog at 25 mg/kg orally; format: ADME, organism-based, Canis lupus familiaris; set-up: dose 25 mg/kg, route oral; conditions: in vivo, po
Summary of the method: (§2)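 Single oral dose of 25 mg/kg in Sprague–Dawley rats, New Zealand rabbits, Beagle dogs and Cynomolgus monkeys. Mean plasma pharmacokinetics; Cmax is the maximum plasma concentration and Tmax is the time of peak concentration.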

[4] = Peak concentration of compound at Time = 0 was determined in rabbit at 5 mg/kg intravenously admn.; format: ADME, organism-based, Oryctolagus cuniculus; set-up: dose 5 mg/kg, route intravenous; conditions: in vivo, iv
Summary of the method: (§3)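 Single iv dose of 5 mg/kg in Sprague–Dawley rats, New Zealand rabbits, Beagle dogs and Cynomolgus monkeys. Mean plasma pharmacokinetics: C0 is the concentration at T=0, Vdss the volume of distribution at steady state, and CLT the total clearance.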

[5] = target: Matrix metalloproteinase-14 (Homo sapiens, UniProt P50281); test: Inhibition of Matrix metalloprotease-14
Summary of the method: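 Inhibitor concentrations run in triplicate; IC50 from a four-parameter logistic fit within a single experiment, reported as the mean of triplicate values.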

[6] = Apparent elimination half life of compound was determined in rabbit at 5 mg/kg intravenously admn.; format: ADME, organism-based, Oryctolagus cuniculus; set-up: dose 5 mg/kg, route intravenous; conditions: in vivo, iv; summary of the method: as §1
[7] = Volume of distribution at steady state of compound was determined in dog at 5 mg/kg intravenously admn.; format: ADME, organism-based, Canis lupus familiaris; set-up: dose 5 mg/kg, route intravenous; conditions: in vivo, iv, read-out: Vdss; summary of the method: as §3
[8] = Oral bioavailability of compound was determined in rat at 25 mg/kg orally; format: ADME, organism-based; conditions: in vivo, read-out: Bioavailabiility
[9] = Maximum plasma concentration of compound was determined in monkey at 25 mg/kg orally; format: ADME, organism-based; set-up: dose 25 mg/kg, route oral; conditions: simiiformes, po; summary of the method: as §2
[10] = Area under concentration-time curve of compound was determined in monkey at 25 mg/kg orally; format: ADME, organism-based; set-up: dose 25 mg/kg, route oral; conditions: simiiformes, in vivo, po; summary of the method: as §1
[11] = Volume of distribution at steady state of compound was determined in rabbit at 5 mg/kg intravenously admn.; format: ADME, organism-based, Oryctolagus cuniculus; set-up: dose 5 mg/kg, route intravenous; conditions: in vivo, iv, read-out: Vdss; summary of the method: as §3
[12] = Apparent elimination half life of compound was determined in monkey at 5 mg/kg intravenously admn.; format: ADME, organism-based; set-up: dose 5 mg/kg, route intravenous; conditions: simiiformes, in vivo, iv; summary of the method: as §1
[13] = target: Matrix metalloproteinase-9 (Homo sapiens, UniProt P14780); test: In vitro inhibitory activity against matrix metalloprotease-9.
Chain of Matrix metalloproteinase-9 (P14780 whole entry): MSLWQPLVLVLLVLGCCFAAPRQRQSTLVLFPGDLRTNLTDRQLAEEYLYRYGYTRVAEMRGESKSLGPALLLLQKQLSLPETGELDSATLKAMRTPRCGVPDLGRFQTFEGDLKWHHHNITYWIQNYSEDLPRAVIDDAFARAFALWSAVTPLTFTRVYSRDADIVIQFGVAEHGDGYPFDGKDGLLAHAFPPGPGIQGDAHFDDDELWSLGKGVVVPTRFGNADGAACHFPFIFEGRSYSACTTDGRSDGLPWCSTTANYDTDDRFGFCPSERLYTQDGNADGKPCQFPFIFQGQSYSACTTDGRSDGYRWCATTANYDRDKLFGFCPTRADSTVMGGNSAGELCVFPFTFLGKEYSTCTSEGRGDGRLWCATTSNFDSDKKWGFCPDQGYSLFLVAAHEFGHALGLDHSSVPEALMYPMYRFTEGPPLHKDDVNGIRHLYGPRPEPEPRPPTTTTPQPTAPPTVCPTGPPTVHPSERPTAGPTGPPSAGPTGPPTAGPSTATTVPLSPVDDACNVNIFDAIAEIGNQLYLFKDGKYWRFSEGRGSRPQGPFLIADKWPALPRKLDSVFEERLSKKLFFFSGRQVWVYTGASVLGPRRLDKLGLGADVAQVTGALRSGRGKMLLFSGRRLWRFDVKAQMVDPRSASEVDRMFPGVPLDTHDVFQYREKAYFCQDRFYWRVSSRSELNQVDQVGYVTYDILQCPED

Stromelysin-1 = Stromelysin-1 (Homo sapiens, UniProt P08254); test: Inhibition of Matrix metalloprotease-3
Chain of Stromelysin-1 (P08254 whole entry): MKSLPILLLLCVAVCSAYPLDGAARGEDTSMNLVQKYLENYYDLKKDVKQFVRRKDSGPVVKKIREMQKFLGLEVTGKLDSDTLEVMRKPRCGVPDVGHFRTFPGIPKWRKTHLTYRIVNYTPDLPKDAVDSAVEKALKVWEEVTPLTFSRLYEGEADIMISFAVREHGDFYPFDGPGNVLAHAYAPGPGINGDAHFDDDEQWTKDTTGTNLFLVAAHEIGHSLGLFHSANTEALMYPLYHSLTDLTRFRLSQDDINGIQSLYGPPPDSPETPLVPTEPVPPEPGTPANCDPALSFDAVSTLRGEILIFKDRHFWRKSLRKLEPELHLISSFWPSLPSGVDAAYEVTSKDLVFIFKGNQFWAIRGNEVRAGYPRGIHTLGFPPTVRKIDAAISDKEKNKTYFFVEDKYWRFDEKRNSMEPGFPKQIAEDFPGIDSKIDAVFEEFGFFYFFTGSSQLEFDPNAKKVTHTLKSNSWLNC
Summary of the method: (§4)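 Each inhibitor concentration was tested in triplicate. IC50 came from a four-parameter logistic fit of data within a single experiment and is reported as the mean of the triplicate values.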

Oryctolagus cuniculus = test: Effect of compound on cartilage in surgically induced osteoarthritis (OA) model in rabbit at 15 mg/kg, value are relative to activity of RS-130830 (7.9+/-1.5) at 25 mg/kg; format: ADME, organism-based, Cartilage tissue; conditions: in vivo
Summary of the method: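 Rabbits had anterior cruciate ligament transection plus meniscectomy in one knee, with sham surgery on the contralateral knee. From day 10 after surgery, groups of 12 were dosed once daily by oral gavage with vehicle, test compound or the RS-130830 reference for 4 weeks. Knee joints were then collected and scored for gross pathological changes by blinded investigators.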

[14] = Peak concentration of compound at Time = 0 was determined in rat at 5 mg/kg intravenously admn.; format: ADME, organism-based; set-up: dose 5 mg/kg, route intravenous; conditions: in vivo, iv; summary of the method: as §3
[15] = Peak concentration of compound at Time = 0 was determined in monkey at 5 mg/kg intravenously admn.; format: ADME, organism-based; set-up: dose 5 mg/kg, route intravenous; conditions: simiiformes, in vivo, iv; summary of the method: as §3
[16] = Volume of distribution at steady state of compound was determined in rat at 5 mg/kg intravenously admn.; format: ADME, organism-based; set-up: dose 5 mg/kg, route intravenous; conditions: in vivo, iv, read-out: Vdss; summary of the method: as §3
[17] = Maximum plasma concentration of compound was determined in rabbit at 25 mg/kg orally; format: ADME, organism-based, Oryctolagus cuniculus; set-up: dose 25 mg/kg, route oral; conditions: po; summary of the method: as §2
[18] = Time of peak concentration of compound was determined in rat at 25 mg/kg orally; format: ADME, organism-based; set-up: dose 25 mg/kg, route oral; conditions: in vivo, po; summary of the method: as §2
Matrilysin = target: T1, Matrilysin (Homo sapiens, UniProt P09237); test: Inhibition of Matrix metalloprotease-7; summary of the method: as §4
T1 sequence (P09237 whole entry): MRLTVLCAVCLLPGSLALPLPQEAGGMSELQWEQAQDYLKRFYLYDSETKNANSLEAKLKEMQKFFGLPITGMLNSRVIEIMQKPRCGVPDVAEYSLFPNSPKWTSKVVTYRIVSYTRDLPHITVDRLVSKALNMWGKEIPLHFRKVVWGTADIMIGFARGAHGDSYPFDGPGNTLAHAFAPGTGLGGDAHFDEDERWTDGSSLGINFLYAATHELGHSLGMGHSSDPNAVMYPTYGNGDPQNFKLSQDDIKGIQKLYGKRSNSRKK

[19] = Oral bioavailability of compound was determined in monkey at 25 mg/kg orally; format: ADME, organism-based; conditions: simiiformes, in vivo, read-out: Bioavailabiility
[20] = Area under concentration-time curve of compound was determined in dog at 5 mg/kg intravenously admn.; format: ADME, organism-based, Canis lupus familiaris; set-up: dose 5 mg/kg, route intravenous; conditions: in vivo, iv, read-out: AUC 0; summary of the method: as §1
[21] = Maximum plasma concentration of compound was determined in rat at 25 mg/kg orally; format: ADME, organism-based; set-up: dose 25 mg/kg, route oral; conditions: po; summary of the method: as §2
[22] = Total clearance of compound was determined in dog at 5 mg/kg intravenously admn.; format: ADME, organism-based, Canis lupus familiaris; set-up: dose 5 mg/kg, route intravenous; conditions: in vivo, iv, read-out: CLT; summary of the method: as §3
[23] = Apparent elimination half life of compound was determined in dogt at 5 mg/kg intravenously admn.; format: ADME, organism-based, Canis lupus familiaris; set-up: dose 5 mg/kg, route intravenous; conditions: dog, in vivo, iv; summary of the method: as §1

AUC [1]: 1510 µg·h/mL | bioavailability [2]: 11% | Tmax [3]: 3.5 h | C0 [4]: 126 µg/mL | IC50 [5]: 7 nM | half-life [6]: 11.8 h | Vd [7]: 0.1 L/kg | bioavailability [8]: 55% | Cmax [9]: 50.3 µg/mL | AUC [10]: 1410 µg·h/mL | Vd [11]: 0.1 L/kg | half-life [12]: 20.7 h | IC50 [13]: 1 nM | IC50 (Stromelysin-1): 55 nM | Average gross pathology scores+/- SE (Oryctolagus cuniculus): 9.7 | C0 [14]: 329 µg/mL | C0 [15]: 162 µg/mL | Vd [16]: 0.1 L/kg | Cmax [17]: 22.7 µg/mL | Tmax [18]: 1.5 h | IC50 (Matrilysin): 925 nM | bioavailability [19]: 37% | AUC [20]: 786 µg·h/mL | Cmax [21]: 75.2 µg/mL | clearance [22]: 0.1 mL/min/kg | half-life [23]: 13.5 h
Structure (SMILES): O=C(NO)C1(S(=O)(=O)c2ccc(Oc3ccc(Cl)cc3)cc2)CCN(Cc2ccccc2)CC1
